This is an account of results in ChEMBL document CHEMBL4513216, “Probing the Open Global Health Chemical Diversity Library for Multistage-Active Starting Points for Next-Generation Antimalarials” (ACS Infect Dis, 2020).

This data set can be described thus: Toxicity liver stage against HepG2, at 10uM. The data set is classed as cell-based. Set-up: test concentration 10 uM, cell line HepG2-A16-CD81EGFP. Conditions: human, HepG2-A16-CD81EGFP cells; read-out: INHIBITION
Put shortly: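 Uninfected HepG2-A16-CD81EGFP cells, 3 × 10^3 per well, 1536-well, plated on prespotted compound at 10 μM final, parasite-free screening media added to match infected plates; puromycin 10 μM positive, DMSO 0.5% negative; run in parallel with 48 h PbLuc assay at 37 °C, 5% CO2; viability by CellTiter-Glo luminescence, normalized to controls.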
Turning to `Cc1c(C(=O)NCC2CCCO2)nnn1-c1cccc2c1CCN(C)C2` (centres undefined), the cytotoxicity at 10 µM was 1.96%.

In the case of `CCS(=O)(=O)N1CCC2(CCCC(=O)N2C)CC1`, the cytotoxicity at 10 µM is 0.817%.

With `Cc1ccc(CN2CCc3onc(C(=O)Nc4cccnc4)c3C2)o1`, the cytotoxicity at 10 µM stood at 5.15%.

Consider `Cc1ccc(CN2CCC3(CC2)CC(c2cccnc2)C(=O)N3C)o1` (centres undefined), for which the cytotoxicity at 10 µM is -2.71%.

For the molecule `CC(c1cccc(-c2ncccc2C#N)c1)N(C)C` (centres undefined), the cytotoxicity at 10 µM is -5.4%.

As for `CC(C(=O)N1CCCN(Cc2ccc(C#N)cc2)CC1)n1cccn1` (centres undefined), the cytotoxicity at 10 µM was -5.6%. As for `CCn1c(CN(C)C)nnc1C1CCN(Cc2ccccn2)CC1`, the figure is 12.5%; as for `Nc1cc2c(nn1)CCN(C(=O)CCc1ccc3c(c1)OCO3)C2`, 3.23%; as for `CC(C)(N)C(=O)N1CCCC1c1cncc(Oc2ccc(F)cc2)n1` (centres undefined), 1.11%. As for `CC(C)CC(=O)N1CCC2(CC1)[C@@H]1CN(C(=O)N(C)C)C[C@@H]1C(=O)N2C`, the figure is 4.85%; as for `COCCN1CCCC2(CCN(Cc3nnc(C4CC4)o3)C2)C1=O` (centres undefined), 0.15%. In the case of `Cc1nnc(-c2cccc(C#N)c2)n1C1CCCN(C(C)C)C1=O` (centres undefined), the cytotoxicity at 10 µM is -6.74%. To `O=C(c1ccoc1)N1CCCN(CC2CCOc3ccccc3C2)CC1` (centres undefined) belongs 0.0531%; to `Cc1cc(=O)[nH]c(SC(C)C(=O)N2CCC(c3ncc[nH]3)CC2)n1` (centres undefined), -16.2%; to `Cc1ccc(N2CCC(C(O)c3cccs3)CC2)nn1` (centres undefined), -49.1%.

In the case of `O=C(N[C@H]1CCCC[C@@H]1O)c1ccc2nc(-c3ccccc3)[nH]c2c1`, the cytotoxicity at 10 µM turned out to be 0.822%.

Take `Cc1cnn(-c2ccc(S(N)(=O)=O)cc2F)c1`: the cytotoxicity at 10 µM came out at 1.64%. As for `COc1ccccc1N1CCC(CNS(=O)(=O)c2cccc(C#N)c2)C1` (centres undefined), the figure is -4.13%; as for `Cc1ccc(Br)cc1NC(=O)NCC(O)CO` (centres undefined), 12.9%. To `Cc1nc2c(c(NC3CC3)n1)CCN(C(=O)C(C)(C)O)CC2` belongs 4.24%; to `Cc1nn(C)c(C)c1C1CCCN1C(=O)CCCNc1ncccn1` (centres undefined), -3.43%. With `CN1CCN(C[C@@H]2OC[C@H]3CN(Cc4ccsc4)CC[C@H]32)CC1`, the cytotoxicity at 10 µM was -11%. To `CCS(=O)(=O)CCn1ccc(NC(=O)CCc2cccc(C)c2)n1` belongs 2.94%; to `N#CC1C(=O)Nc2c(cnn2C2CCCC2)C12CCCCC2` (centres undefined), 8.46%. For `NC1(CNC(=O)c2cc3ccccc3[nH]2)CCCC1`, the cytotoxicity at 10 µM is 15.5%. To `CC(C)c1ncncc1C(=O)N1CCCN(Cc2ccccc2)CC1` belongs -6.9%; to `Cc1cccn2cc(CN3CCCC(O)C3)nc12` (centres undefined), 2.25%; to `Cc1cc(C)n(CC2CCN(CC(O)CN3CCOCC3)CC2)n1` (centres undefined), -7.35%. As for `CCS(=O)(=O)N1CCc2ccc(NC(=O)NC3CCCCC3)cc21`, the figure is -4.56%; as for `c1ccc(OC2C[C@@H]3CN(Cc4cnccn4)C[C@@H]3C2)cc1` (some centres undefined), -5.92%; as for `Cc1csc(C2CCCCN2C(=O)COCc2nc(C)no2)n1` (centres undefined), 1.09%. As for `Cc1nn(C)c(C)c1C1CCCN1CC(=O)NCc1ccco1` (centres undefined), the figure is -12.4%; as for `O=C(NCc1cccnc1)C1=NN(c2ccccc2)C(=O)CN1`, 12.3%.

For `CC(C)=CCn1ncc(N2CCOCC2)cc1=O`, the cytotoxicity at 10 µM was -9.96%. Take `CC(C)CCNC(=O)CNC(=O)N1CCc2c([nH]c3ccc(Cl)cc23)C1`: the cytotoxicity at 10 µM amounted to 6.73%.

As for `CC(=O)N1CCc2c(nc(N(C)C)nc2NCCCn2ccnc2)C1`, the cytotoxicity at 10 µM was -7.28%. As for `CNS(=O)(=O)CC(=O)N(Cc1c(F)cccc1Cl)C1CC1`, the figure is 4.71%. To `CNC(=O)c1cc2c(nc1NCC(C)C)CCN(S(C)(=O)=O)CC2` belongs -161%. To `c1cnc(N2CCC3(CCCN(CC4CCCCC4)C3)C2)cn1` (centres undefined) belongs -1.62%. As to `Cc1ccc(-c2noc([C@H](N)CC(C)C)n2)nn1`, the cytotoxicity at 10 µM came to 1.27%. To `COc1ccc2[nH]cc(C(=O)N3C[C@@H](O)[C@H](N4CCCC4)C3)c2c1` belongs 2.35%. As for `Cc1nn(C)cc1S(=O)(=O)N[C@@H]1CCC[C@@H](n2ccnc2)[C@@H]1O`, the figure is 0.651%; as for `CCN1CC2(CCC1=O)CCN(Cc1cccc(C#N)c1)CC2`, -1.1%; as for `CCNC(=O)[C@@H]1C[C@@H](NC(=O)c2cccnc2O)CN1Cc1ccsc1`, -5.39%. As for `COc1ccc(CN2CC[C@@]3(C2)[C@H](O)CN(C)S3(=O)=O)cc1F`, the figure is -7.86%. As to `CN(C)S(=O)(=O)N1CCC[C@]2(C[C@@H](Oc3ccccn3)CO2)C1`, the cytotoxicity at 10 µM is -2.31%. With `O=C(C1CCOC1)N1CCC2(CCN(Cc3nccs3)C2)CC1` (centres undefined), the cytotoxicity at 10 µM was -74.8%. Regarding `CCc1nc(CN(C(C)=O)C2CCN(CCc3ccccn3)C2)no1` (centres undefined), the cytotoxicity at 10 µM is -11.6%. To `CN(Cc1noc2c1CCCC2)C(=O)Nc1cncc(F)c1` belongs 2.26%. To `COc1ccc(C[C@H]2CN(C(=O)CS(C)(=O)=O)CC[C@H]2OC)cc1` belongs 2.64%. As to `Cc1cnccc1CCNC(=O)Nc1cnc(N(C)C)nc1`, the cytotoxicity at 10 µM was determined as 7.75%. As for `CCO[C@@H]1CC[C@H]2[C@H]1OCCN2C(=O)c1nn(C)c2ccccc12`, the figure is -2.69%; as for `CC(C)(C)c1cccc(OCC(=O)NS(=O)(=O)c2cccnc2)c1`, -12.5%. As for `Cc1ccc2cc(C(=O)N3CCCCC3c3nc[nH]n3)ccc2n1` (centres undefined), the figure is -5.92%; as for `COCc1nccc(C2CCCN(Cc3cccc(C#N)c3)C2)n1` (centres undefined), 18.7%; as for `Cc1cnn(C2CN(CC(=O)N(C)Cc3cccs3)C2)c1`, -16.1%.

On to `COCCOC1CCN(C(C(=O)O)c2c(Cl)cccc2OC)CC1` (centres undefined), for which the cytotoxicity at 10 µM turned out to be 6.15%. As for `Cc1cccc(C(=O)N2CCCC(Cc3cncc4ccccc34)C2)n1` (centres undefined), the figure is -19%. As for `Cc1cc(C)n(CC2CCCN2CCC(=O)Nc2cc(C)on2)n1` (centres undefined), the figure is 1.44%; as for `COc1ncnc2c1CCN(c1cc(C(F)(F)F)ncn1)CC2`, -1.42%. As for `Cc1oc(-c2ccsc2)nc1CC(=O)NCCS(C)(=O)=O`, the figure is -8.6%; as for `Cc1c(C(=O)N2CCCSCC2)nnn1-c1ccccc1Cl`, 8.31%. Turning to `CCS(=O)(=O)c1ncc(CN(C)Cc2ccc(C)o2)n1CCOC`, the cytotoxicity at 10 µM was -4.66%. To `CCN1CCCC1CNC(=O)Cc1c(C)n[nH]c1-c1ccc(OC)cc1` (centres undefined) belongs -3.72%; to `Cc1ccccc1N1CCCN(C(=O)c2nn(C)cc2Cl)CC1`, -4.78%. As for `CCc1ncc(C(=O)NC(C)(C)CC)s1`, the figure is -0.343%. To `CC1=N[C@@]2(CC[C@@H]3CN(CC(C)C)C[C@@H]32)C(=O)N1` belongs 6.5%; to `CC(NCCn1cccn1)c1ccccc1F` (centres undefined), -3.21%; to `CC(C)CCC(=O)N1CCN(C(=O)c2ccc3nccn3c2)CC1`, 7.42%.

For the molecule `Cc1cc(C(=O)N2CC[C@H]3[C@@H]2CCC(=O)N3c2ccccc2)no1`, the cytotoxicity at 10 µM is -113%. To `Cc1nc(CO[C@H]2CN(C(=O)c3cccnc3)[C@@H]3COC[C@H]23)cs1` belongs -110%; to `Cc1c(C)n(CC(O)CN2CCCCCC2)c2c(Cl)cccc12` (centres undefined), -21.9%; to `Cc1cnn(CC2CCCN2C(=O)CCc2ccc3c(c2)OCO3)c1` (centres undefined), -19%.

As for `c1csc(CN2CCn3c(Cn4cncn4)cnc3C2)n1`, the cytotoxicity at 10 µM was -5.97%. As for `Cc1ccc(CNC2(Cc3cc(CC(C)C)on3)COC2)o1`, the figure is -2.07%; as for `O=C(c1cnc(-c2cnccn2)s1)N1CCCC(n2cccn2)C1` (centres undefined), -9.04%. To `COc1ccc(CN2CCO[C@H]3[C@H](OCCN4CCCC4)CC[C@@H]32)cc1` belongs 0.471%. With `CC(=O)N1CCC(NCc2cccnc2N(C)Cc2ccccc2)CC1`, the cytotoxicity at 10 µM is -14.1%.

As to `Cn1ccc(C(=O)NCc2cccc(NC(=O)C3CCC3)c2)cc1=O`, the cytotoxicity at 10 µM was -10%. On to `O=C1NCCCN1Cc1nc(-c2ccc(N3CCCCC3)cc2)no1`, for which the cytotoxicity at 10 µM stood at 3.24%. To `CC(C)Cc1nnc2sc(-c3cc(C(C)C)n[nH]3)nn12` belongs 8.08%. To `CC(C)(C)c1cn2c(n1)C(CNCc1ccccn1)CCC2` (centres undefined) belongs -9.5%; to `Cc1csc(CN(C)C(C)C(=O)N2CCc3ccccc3C2)n1` (centres undefined), -11.7%. As for `COc1cc(CN2CCCC2)ccc1Oc1ncccc1C(F)(F)F`, the figure is 0.96%; as for `c1cncc(CN2CCn3c(Cn4cncn4)cnc3C2)c1`, -70.9%. Take `CCn1cc(CN2CCN(Cc3cccc(OC)c3)C(=O)C2)cc1C#N`: the cytotoxicity at 10 µM is 2.96%. Consider `COC(=O)c1ccc(NC(=O)[C@@H]2CCCN2C(=O)c2ccco2)s1`, for which the cytotoxicity at 10 µM was -3.45%. As for `CC(C)S(=O)(=O)CC(=O)NCC(Cc1ccc(F)cc1)C(N)=O` (centres undefined), the figure is 6.75%; as for `O=C(O)CCC(=O)Nc1nn(Cc2ccc(F)cc2)cc1Cl`, 13.8%; as for `COc1c(C(=O)N2CCNC(=O)C2)cnc2c1c(C)nn2C`, 6.26%. Regarding `CN1[C@H](CN2CCCC2)C[C@@H]2CN(C(=O)Cc3ccsc3)CC[C@@H]21`, the cytotoxicity at 10 µM is -3.45%.

Consider `CN(C)c1cnnc(N2CCN(C(=O)Cc3ccccc3)CC2)c1`, for which the cytotoxicity at 10 µM is 5.5%. As for `CNc1cccc(C2CN(C(=O)c3c[nH]cn3)CCO2)n1` (centres undefined), the figure is 6%; as for `CN1C(=O)CC(c2ccccc2)C12CCN(c1ncccn1)CC2` (centres undefined), -99.4%.
